# Arbovirus inh – blocks arbovirus infection | arbovirus infection cell-based antiviral screen | inhibition, % at 10 µM | actives 0.37% (n = 200,000); in the data active = inhibition above about 30%
# Rad51 HR inh – blocks human Rad51 in homologous recombination | hRad51 DNA strand exchange, fluorescence dequenching | inhibition, % at 10 µM | actives 0.085% (n = 200,000);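 active = inhibition above 40% at the single screening dose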;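 also: 0% = DMSO control wells and 100% = blanks with heterologous ssDNA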
# Target sequence (Q06609 whole entry, looked up): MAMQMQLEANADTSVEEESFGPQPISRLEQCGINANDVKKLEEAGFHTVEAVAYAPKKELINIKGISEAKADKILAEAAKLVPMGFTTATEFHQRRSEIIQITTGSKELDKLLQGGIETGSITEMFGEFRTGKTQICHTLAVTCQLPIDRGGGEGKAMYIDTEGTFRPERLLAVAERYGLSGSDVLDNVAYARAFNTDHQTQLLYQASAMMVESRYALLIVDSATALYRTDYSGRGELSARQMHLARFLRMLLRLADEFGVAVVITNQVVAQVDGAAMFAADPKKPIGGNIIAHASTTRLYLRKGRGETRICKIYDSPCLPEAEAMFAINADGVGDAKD
#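 Test system – preformed human Rad51 ssDNA filaments · Reagent – Donor/quencher-labelled 47-bp dsDNA substrate · Incubation – 37 °C 15-min filament assembly, 30-min compound preincubation, 15-min exchange · Signal – FRET fluorescence dequenching, excitation 485 nm, emission 520 nm · Read-out – percent inhibition from fluorescence, normalised to plate control and blank means · Benchmarks – plate control and blank wells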
# BB579 growth dn – yeast BB579 growth reduction in restrictive medium. S. cerevisiae BB579 growth, OD615, 48 h. actives 0.51% (n = 140,000). inhibition, % at 10 µM;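 active = inhibition above a set limit, 3 SD over the mean compound inhibition, cut at about 44% in these data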
#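 Material: Saccharomyces cerevisiae DeaD strain BB579, replicative lifespan model yeast; buffer or medium: CSMM-D restrictive synthetic medium containing dextrose (glucose); compound: 10 µM single dose, DMSO 0.25%; timing: 48 h compound exposure at 30 °C after 4 h preincubation; signal: turbidity as optical density at 615 nm; benchmarks: positive control amphotericin B 10 µg/mL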
# Efa HMGR inh – E. faecalis class II HMG-CoA reductase inhibition. AID 1066. inhibition, % at 10 µM. actives 0.41% (n = 190,000). purified E. faecalis HMGR, NADPH absorbance 340 nm kinetic;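 active = inhibition above a set limit, the median over all tested compounds plus 3 SD, cut at about 9.5% in these data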;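 also: enzyme runs in reverse so mevalonate oxidation gives rising NADPH absorbance; 0% = complete reaction with DMSO and 100% = background rate lacking mevalonate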
# Measles CPE – protection of cells from measles virus. Measles virus-infected cells, CPE protection, absorbance. protection (pct of control), % at 4 µM. actives 1.5% (n = 140,000). AID 841; in the data active = protection mostly above about 24%, no sharp cut-off; inactive = mostly below about 26%
# Yeast life ext – yeast lifespan extension. S. cerevisiae growth with nicotinamide, OD615; deaD strain in restrictive glucose medium. inhibition of the nicotinamide effect, % at 10 µM. actives 0.68% (n = 130,000). AID 775;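 active = inhibition above a set limit, placed 3 SD over the median of all compounds, cut at about 26% in these data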;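 also: 0% = nicotinamide-treated wells and 100% = cells grown without nicotinamide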
#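 assay system = DeaD-strain S. cerevisiae | measured by = absorbance at 615 nm | probe or stimulus = nicotinamide 1.5 mM | buffer or medium = CSMM-D glucose medium, restrictive | times = 48 h at 30 °C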
# Numbers without * were called inactive; · = no result given. An excerpt weighted towards active compounds, which were near 2.4% of everything screened.
SMILES,Arbovirus inh,Rad51 HR inh,BB579 growth dn,Efa HMGR inh,Measles CPE,Yeast life ext
C/C(=N\NC(=O)c1cccc(Cl)c1)C1C(=O)c2ccccc2C1=O,12,·,-40,0,5,43*
Cc1ccc(/C(N)=N/OC(=O)c2ccc(Cl)cc2Cl)cc1,2,4,99*,3,2,-11
CCc1cc2c(nc1CC)CCN(CC/C(C)=N/O[C@@H](C)c1cc(-c3c(C)cc(C)cc3C)no1)C2,-21,·,-14,4,25*,-2
O=S(=O)(c1ccc(Cl)c(NC(=S)Nc2cccc(O)c2)c1)N1CCOCC1,-2,-1,-4,0,7,27*
COc1ccc(/C=C/C(=O)OCCCN(C)C)cc1,4,-1,·,4,·,·
COc1ccc(-c2coc3c(CN4CCOCC4)c(O)ccc3c2=O)cc1,·,-8,·,·,·,·
Cc1ccc(S(=O)(=O)Nc2ccccc2/C=N/c2nc3ccccc3n2C)cc1,-4,·,-35,-1,27,31*
CC1CCCC(C)N1C(=O)COc1ccc(C(=O)Nc2ccccc2N2CCOCC2)cc1 (configuration not stated),9,14,·,-3,·,·
CCC(C)(C)NC(=O)C(c1ccc(OC)cc1)N(CCOC)C(=O)CCC(=O)Nc1nccs1 (configuration not stated),4,3,·,10*,·,·
CC1CCc2c(sc3nc(CSc4ncn[nH]4)[nH]c(=O)c23)C1 (configuration not stated),17,-8,-26,-3,30,-7
CC1CCc2c(sc3nc(CN4CCN(S(=O)(=O)c5ccccc5[N+](=O)[O-])CC4)[nH]c(=O)c23)C1 (configuration not stated),2,-5,-34,-1,9,-1
Cc1noc(C)c1COC(=O)COc1ccc2c(C)cc(=O)oc2c1,-1,-1,-36,-5,39*,-14
COc1ccc(/C(C)=N/NC(=O)c2ccc(CSc3cccc4cccnc34)cc2)cc1OC,2,-7,71*,-1,70*,-25
Cc1nnc(SCC(=O)N2CCN(S(=O)(=O)c3ccc(Cl)cc3)CC2)n(N)c1=O,4,-3,-46,-2,31,10
CCCCCCn1c(CN2CCN(Cc3ccccc3)CC2)nc2c1c(=O)n(C)c(=O)n2C,-17,-3,-37,1,10,27*
Cc1c(NC(=O)C(C)n2cc([N+](=O)[O-])cn2)c(=O)n(-c2ccccc2)n1C (configuration not stated),5,2,·,-1,·,·
COCC(C)n1c(SCc2nc3ccccc3c(=O)[nH]2)nc2ccccc2c1=O (configuration not stated),45*,-3,·,-3,·,·
O=C(c1ccccc1)N1CCN(C(=O)c2ccccc2)CC1,0,-4,-25,-6,38*,·
Cc1ccc(NC(=O)CSCC(=O)N2c3ccccc3CCc3ccccc32)cc1,-23,5,-33,-3,3,-3
CC12CC(c3ccccc3O1)N(C(=O)c1ccco1)C(=S)N2c1ccc(F)cc1 (configuration not stated),-15,-7,-18,-2,1,13
CCc1ccc(N=CC23c4ccccc4C(c4ccccc42)C2C(=O)N(c4ccc(OC)cc4)C(=O)C23)cc1 (configuration not stated),27,-4,-22,-3,4,29*
O=C(Nc1nc(-c2ccccn2)cs1)C1COc2ccccc2O1 (configuration not stated),-22,-9,93*,-5,4,-6
CCOC(=O)COc1ccccc1/C=C\[N+](=O)[O-],-45,·,35,3,2,44*
O=C(CS(=O)c1ccc(C(F)(F)F)cc1[N+](=O)[O-])Oc1ccccc1 (configuration not stated),2,-1,-36,8,6,40*
Cc1cnc(C(=O)OCC(=O)N(Cc2ccccc2)C(C)C)cn1,-4,9,·,0,·,·
SMILES,Arbovirus inh,Rad51 HR inh,BB579 growth dn,Efa HMGR inh,Measles CPE,Yeast life ext
Oc1oc(C=Nc2ccc(F)cc2F)c2ccccc12,10,-10,·,0,·,·
Cn1c(=O)c2c(=O)cc(NNC(=O)C(C)(C)C)[nH]c2n(C)c1=O,0,-3,-2,1,18,28*
CC1(C)CC2CC(C)(CN2C(=S)Nc2ccccc2)C1 (configuration not stated),3,4,·,3,·,·
O=C1CCCC(=O)N1c1ccc(N2CCOCC2)c([N+](=O)[O-])c1,2,·,·,-6,·,·
Cc1ccc(CSc2nc3c(c(N(C)C)n2)CCCC3)cc1,-4,4,-6,-1,9,-24
CC(NC(=O)/C(=C/c1cccc([N+](=O)[O-])c1)NC(=O)c1ccco1)C(=O)O (configuration not stated),7,5,-20,-3,17,0
O=c1c2c3c(sc2nc2n1CCCCC2)CCCCC3,-3,2,-44,-2,14,-9
CC(=O)Nc1cccc(-c2nnc(SCc3ccccc3C#N)n2C)c1,4,-2,18,-7,3,-11
CC1=C[C@H]2OC(=O)[C@@H](C)[C@H]2C[C@@H]2[C@H]1C[C@@H](O)[C@@]2(C)O,·,-6,·,·,·,·
CCOC(=O)C1CC(c2ccccc2)=NNC1=O (configuration not stated),5,35,·,-7,·,·
CCn1c(=O)c(C(=O)Nc2nc3ccccc3[nH]2)c(O)c2ccccc21,0,1,67*,-5,11,7
CCCCN1CNC(=S)N(Cc2ccccc2)C1,-9,5,-35,-4,7,-1
C=C(C)COc1ccc(-c2[nH]ncc2-c2ccccc2OC)c(O)c1,-37,4,90*,1,8,-11
COc1ccc(OC)c(NC(=S)NN2CCOCC2)c1,1,1,-26,-3,57*,-11
CC1/C(=N/O)CC(c2ccccc2)N(C)C1c1ccccc1 (configuration not stated),-2,4,88*,-4,11,·
Cc1ccccc1CSc1nnc(NC(=O)C2COc3ccccc3O2)s1 (configuration not stated),48*,2,-19,-1,2,-8
O=C(CCl)Nc1ccccc1Sc1ccccc1,13,0,9,-1,46*,-8
O=S(=O)(NCCc1csc(-c2cccnc2)n1)c1ccc(Cl)s1,12,-10,-24,1,23,6
COc1ccc(C)cc1N(C(=O)c1ccccc1F)c1nc2ccccc2s1,-7,-14,-19,-3,12,-3
O=S(=O)(NCCc1ccccn1)c1ccc(F)c(F)c1,1,·,-35,-2,5,-8
COc1ccc(CN2C(=O)c3ccccc3C2C(=O)NCc2cccnc2)c(OC)c1 (configuration not stated),5,-10,-21,-6,33*,-5
CCc1n[nH]c(=S)n1/N=C/c1ccc2c(c1)OCO2,0,-4,-26,-5,42*,-23
COc1cc(COc2ccc3c(C)c(Cc4ccccc4)c(=O)oc3c2C)cc(OC)c1OC,3,1,-32,0,28*,-4
CC(C)(C)OC(=O)NNC(=O)c1cccs1,-2,-48,·,-4,·,·
COc1cccc(-n2cnc3sc(C)cc3c2=O)c1,1,2,·,-5,·,·
Cn1cccc1/C=C1\SC(=S)N(Nc2ccccc2)C1=O,·,-27,·,·,·,·
Cc1ccc(-c2cc(C(=O)N3N=C(C(F)F)CC3(O)C(F)F)c3ccccc3n2)cc1C (configuration not stated),-33,-3,68*,0,·,-8
